The results in this text go back to ChEMBL document CHEMBL1909630, “Azaxanthene based selective glucocorticoid receptor modulators: design, synthesis, and pharmacological evaluation of (S)-4-(5-(1-((1,3,4-thiadiazol-2-yl)amino)-2-methyl-1-oxopropan-2-yl)-5H-chromeno[2,3-b]pyridin-2-yl)-2-fluoro-N,N-dimethylbenzamide (BMS-776532) and its methylene homologue …” (J Med Chem, 2011).

The term Ki denotes the equilibrium dissociation constant of an inhibitor or competing ligand from its target. Low values mean a stronger hold on the target, high ones a looser hold on the target. As a reminder, the EC50 is the concentration needed to bring the measured effect to its halfway point. What is called Emax is the size of the effect at its maximum, as opposed to the concentration needed. What is called Tmax is the time from dosing to the highest level. By AUC is commonly meant concentration integrated over time. A low value points to less exposure. For orientation: half-life means how long it takes for the measured level to halve.

The target in one data set is T1, Androgen receptor (Homo sapiens, UniProt P10275).
T1 sequence (P10275 whole entry): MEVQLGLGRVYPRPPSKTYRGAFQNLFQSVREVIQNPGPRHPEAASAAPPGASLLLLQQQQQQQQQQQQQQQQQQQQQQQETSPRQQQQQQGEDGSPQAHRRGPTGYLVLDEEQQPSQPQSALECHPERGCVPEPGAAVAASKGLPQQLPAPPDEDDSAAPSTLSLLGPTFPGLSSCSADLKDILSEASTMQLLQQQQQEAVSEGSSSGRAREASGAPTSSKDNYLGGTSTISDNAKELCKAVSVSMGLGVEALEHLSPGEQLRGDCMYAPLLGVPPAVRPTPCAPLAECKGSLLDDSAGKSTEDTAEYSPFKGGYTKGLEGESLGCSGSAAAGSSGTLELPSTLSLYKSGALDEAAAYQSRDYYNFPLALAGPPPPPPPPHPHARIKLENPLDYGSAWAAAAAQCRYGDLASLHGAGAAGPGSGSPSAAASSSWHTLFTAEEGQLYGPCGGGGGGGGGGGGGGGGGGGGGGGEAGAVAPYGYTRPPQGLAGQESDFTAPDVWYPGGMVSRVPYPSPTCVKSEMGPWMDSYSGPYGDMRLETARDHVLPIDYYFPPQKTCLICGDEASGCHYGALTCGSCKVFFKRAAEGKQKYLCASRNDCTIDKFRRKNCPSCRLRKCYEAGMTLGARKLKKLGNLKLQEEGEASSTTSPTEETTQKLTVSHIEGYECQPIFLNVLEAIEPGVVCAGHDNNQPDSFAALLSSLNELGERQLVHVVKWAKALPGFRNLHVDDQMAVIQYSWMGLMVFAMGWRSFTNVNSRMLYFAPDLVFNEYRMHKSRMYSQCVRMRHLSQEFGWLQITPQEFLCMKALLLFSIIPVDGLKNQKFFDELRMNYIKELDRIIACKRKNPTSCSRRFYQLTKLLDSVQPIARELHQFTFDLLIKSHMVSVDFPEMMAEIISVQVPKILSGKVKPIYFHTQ
Nature of the data set: Displacement of fluorescently labeled ligand from androgen receptor by fluorescence polarization assay. In short, it runs like this:
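Binding was measured by fluorescence polarization competition between compound and a fluorescent ligand for full-length receptor or ligand-binding domain. Values are means of at least two experiments.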
(In fluorescence polarisation assays a small probe gives low polarisation when free and higher when bound to something large.)

Data set [1] has as its target T2, Glucocorticoid receptor (Homo sapiens, UniProt P04150).
T2 sequence (P04150 whole entry): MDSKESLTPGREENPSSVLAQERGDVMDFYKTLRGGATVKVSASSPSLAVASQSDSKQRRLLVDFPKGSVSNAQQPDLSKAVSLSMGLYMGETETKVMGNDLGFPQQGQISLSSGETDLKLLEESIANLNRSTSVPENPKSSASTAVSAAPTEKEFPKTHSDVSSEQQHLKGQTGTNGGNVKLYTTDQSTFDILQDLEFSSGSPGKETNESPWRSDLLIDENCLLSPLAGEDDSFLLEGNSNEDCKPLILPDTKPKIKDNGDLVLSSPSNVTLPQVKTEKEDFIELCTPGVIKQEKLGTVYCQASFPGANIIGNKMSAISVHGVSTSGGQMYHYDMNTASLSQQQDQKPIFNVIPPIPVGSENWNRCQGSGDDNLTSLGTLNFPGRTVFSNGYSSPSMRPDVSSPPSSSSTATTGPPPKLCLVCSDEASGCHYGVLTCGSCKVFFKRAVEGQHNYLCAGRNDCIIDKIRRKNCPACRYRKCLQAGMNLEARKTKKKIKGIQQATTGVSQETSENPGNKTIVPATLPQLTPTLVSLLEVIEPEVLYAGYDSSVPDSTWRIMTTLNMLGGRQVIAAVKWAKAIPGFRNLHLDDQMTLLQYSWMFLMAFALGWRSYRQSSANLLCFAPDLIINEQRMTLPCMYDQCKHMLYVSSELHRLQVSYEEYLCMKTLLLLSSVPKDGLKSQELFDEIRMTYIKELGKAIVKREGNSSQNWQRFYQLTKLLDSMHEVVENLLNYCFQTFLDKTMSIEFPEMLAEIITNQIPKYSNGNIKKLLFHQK
Briefly: Transrepression activity at glucocorticoid receptor alpha in phorbol myristate acetate-stimulated human A549 cells assessed as inhibition of AP1 response element by luciferase reporter gene assay. It is filed as cell-based.

The target of data set [2] is T2, Glucocorticoid receptor. Nature of the data set: Transrepression activity at glucocorticoid receptor alpha in IL-1beta-stimulated human A549 cells assessed as inhibition of NFkappaB-dependent E-selectin transcription by luciferase reporter gene assay. In kind it is cell-based.
The target of data set [3] is T2, Glucocorticoid receptor. Briefly: Transactivation activity at GR-alpha in human NP1 Hela cells assessed as inhibition of GAL4-DBD after 20 hrs by luciferase reporter gene assay. It is filed as cell-based. A general note: A reporter such as luciferase makes a cellular process visible.
The test system of another data set is SAOS-2. Briefly: Induction of alkaline phosphatase expression in human Saos2 cells after 3 days by spectrophotometry. It is filed as cell-based. The following applies: SAOS-2, 72 h.
In another data set the test system is MG-63. Briefly: Induction of glutamine synthase expression in human MG63 cells after overnight incubation by spectrophotometry relative to prednisolone. It is filed as cell-based.
In data set [4] the test system is Blood. Briefly: Antiinflammatory activity in human whole blood assessed as inhibition of LPS-induced TNFalpha production after overnight incubation by ELISA. It is filed as functional, tissue-based. In short, it runs like this: (§1)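 Whole blood from two donors per experiment was collected into ACD-A. Compounds were added and the blood was incubated about 20 h at 37 °C under 5% CO2. Blood was then stimulated for 5 h with LPS (final 100 ng/mL, for TNFα) or IL-1β (final 10 ng/mL, for IL-8). Plasma TNFα or IL-8 was measured by ELISA. Efficacy was expressed as % of dexamethasone, and values are means of at least two experiments.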
(In general: In an ELISA, binding on a coated surface is turned into a signal by an enzyme label.)

The subject of data set [5] is Blood. Nature of the data set: Antiinflammatory activity in human whole blood assessed as inhibition of TNF-alpha-induced IL-8 production after overnight incubation by ELISA. In kind it is functional, tissue-based.
Data set [6] concerns Blood. Nature of the data set: Antiinflammatory activity in human whole blood assessed as inhibition of IL-1beta-induced IL-8 production after overnight incubation by ELISA relative to Dexamethasone. In kind it is functional. In a few lines:
as §1

Data set [7] is described as follows: Tmax in Sprague-Dawley rat at 10 mg/kg, po. In kind it is ADME, organism-based. Details: dose 10 mg/kg, route oral. The following applies: in vivo. In a few lines: (§2)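 Male Sprague-Dawley rats received a single intravenous (1 mg/kg) or oral (10 or 50 mg/kg) dose. Plasma pharmacokinetic parameters were derived from these profiles.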
The nature of data set [8]: AUC in Sprague-Dawley rat at 1 mg/kg, iv. It is filed as ADME, organism-based. Details: dose 1 mg/kg, route intravenous. The conditions noted are these: plasma. In a few lines:
as §2

Data set [9] is described as follows: AUC in Sprague-Dawley rat at 50 mg/kg, po. It is filed as ADME, organism-based. Details: dose 50 mg/kg, route oral. The following applies: plasma. In a few lines: as §2
Data set [10] is described as follows: Half life in Sprague-Dawley rat at 1 mg/kg, iv. It is filed as ADME, organism-based. Also on record: dose 1 mg/kg, route intravenous. The following applies: in vivo. In short, it runs like this: as §2
Data set [11] in a line: Volume of distribution at steady state in Sprague-Dawley rat at 1 mg/kg, iv. Also on record: dose 1 mg/kg, route intravenous. The following applies: in vivo, read-out: Vdss. It is filed as ADME, organism-based. In a few lines: as §2
Data set [12] in a line: Oral bioavailability in Sprague-Dawley rat at 50 mg/kg. The conditions noted are these: in vivo. It is filed as ADME, organism-based. In a few lines:
as §2

A short description of data set [13]: Membrane permeability by PAMPA. In kind it is ADME.
A short description of data set [14]: Drug level in plasma of Sprague-Dawley rat at 30 mg/kg, po measured after 6 hrs. It is filed as ADME, organism-based. Details: dose 30 mg/kg, route oral. The following applies: read-out: Drug uptake. In short, it runs like this: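 Plasma exposure was measured in Sprague-Dawley rats 6 h after a single oral dose of 30 mg/kg given in the carrageenan paw edema study.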

The subject of a further data set is Rattus norvegicus. Nature of the data set: Antiinflammatory activity in po dosed Freund's complete adjuvant-induced Lewis rat arthritis model assessed as reduction in progression of arthritis. It is filed as functional, organism-based. In short, it runs like this:
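Male Lewis rats were inoculated with Mycobacterium butyricum in incomplete Freund's adjuvant. Oral dosing was daily and preventative, running from day 0 to day 21. Onset and progression of arthritis were followed, and ED50 was estimated from the dose response.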

`CCN(C)C(=O)c1ccc(-c2ccc3c(n2)Oc2ccccc2[C@@H]3C(C)(C)C(=O)Nc2nncs2)cc1F`: the Ki on Androgen receptor is over 5 µM. Moreover, the EC50 on Glucocorticoid receptor [1] was determined as 0.0177 µM; on Glucocorticoid receptor [2], 0.00689 µM; at Glucocorticoid receptor [3], 0.113 µM; in the data set on Blood [4], 0.379 µM; in the data set with Blood [5], 0.532 µM. The Emax with SAOS-2 was 24%; in the data set with MG-63, 53%. Besides, the Imax in the data set with Blood [6] is listed as 88%. In addition, the Tmax in data set [7] turned out to be 60 min. Besides, the AUC is 0.526 µg·h/mL in data set [8] and 28.1 µg·h/mL in data set [9]. This molecule showed a half-life in data set [10] of 24 min. For the same molecule, the Vd in data set [11] was 0.5 L/kg. Further, in data set [12], the bioavailability is 107%. Further, in [13], the permeability entry is on record as “permeable”. In addition, in [14], the concentration at 6 h came to 1.11 µM. Moreover, the Activity entry with Rattus norvegicus was “Dose-dependent effect”.
For the molecule `CN(C)C(=O)c1ccc(-c2ccc3c(n2)Oc2ccccc2[C@H]3C(C)(C)C(=O)Nc2nncs2)cc1F`, the Ki on Androgen receptor is over 5 µM. For the same molecule, the EC50 on Glucocorticoid receptor [1] amounted to 0.0332 µM; at Glucocorticoid receptor [2], 0.0338 µM; on Glucocorticoid receptor [3], 0.143 µM; in the data set on Blood [4] it was 0.83 µM; in the data set with Blood [5] it was 1.47 µM. The Emax was 13% with SAOS-2 and 33% in the data set with MG-63. Further, in the data set with Blood [6], the Imax came to 70%. In addition, in [7], the Tmax is 78 min. Further, the values for the AUC in data set [8] and in data set [9] were 0.342 µg·h/mL and 20.2 µg·h/mL, respectively. In data set [10], this molecule had a half-life of 36 min. In [11], the Vd came out at 1 L/kg. In data set [12], the bioavailability amounted to 119%. In addition, in [13], the permeability entry was “permeable”. Moreover, the concentration at 6 h in data set [14] is 0.788 µM. In addition, in the data set with Rattus norvegicus, the Activity entry was “Dose-dependent effect”.
